Test results reported in ChEMBL document CHEMBL1142566, “Natural and synthetic 2,2-dimethylpyranocoumarins with antibacterial activity” (2005).
The source made the active and inactive calls.

How the values were obtained:
Format in all cases: functional
Pseudomonas aeruginosa = test: Antimicrobial activity against Pseudomonas aeruginosa ATCC 27853 after 24 hrs by disk diffusion assay
Outline: (§1)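 Bauer-Kirby disk diffusion on trypticase Mueller-Hinton agar. Plates were seeded with ATCC reference strains to a final 10⁷ cell/mL. Test compounds were dissolved in DMSO and applied to 6 mm paper disks, with solvent-only disks as negative control. Plates were incubated 24 h at 37 °C. Inhibition zone diameter (mm) was averaged over three experiments and scored <7 (-), 7-10 (+), 11-16 (++), >16 (+++).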

Enterobacter cloacae = test: Antimicrobial activity against Enterobacter cloacae ATCC 13047 after 24 hrs by disk diffusion assay; outline: as §1
Klebsiella pneumoniae = test: Antimicrobial activity against Klebsiella pneumoniae ATCC 13883 after 24 hrs by disk diffusion assay; outline: as §1
[1] = test system: Staphylococcus epidermidis; test: Antimicrobial activity against Staphylococcus epidermidis ATCC 12228 after 24 hrs by disk diffusion assay; outline: as §1
Escherichia coli = test: Antimicrobial activity against Escherichia coli ATCC 25922 after 24 hrs by disk diffusion assay; outline: as §1
Staphylococcus aureus = test: Antimicrobial activity against Staphylococcus aureus ATCC 25923 after 24 hrs by disk diffusion assay; outline: as §1
Proteus mirabilis = test: Antimicrobial activity against Proteus mirabilis after 24 hrs by disk diffusion assay; outline: as §1

O=C(O)[C@H]1/C(=C/CO)O[C@@H]2CC(=O)N21 [CLAVULANIC ACID]
>16 mm: inhibition zone (IZ) (Pseudomonas aeruginosa) | inhibition zone (IZ) (Enterobacter cloacae) | inhibition zone (IZ) [1] | inhibition zone (IZ) (Escherichia coli) | inhibition zone (IZ) (Staphylococcus aureus)
> 16 mm: inhibition zone (IZ) (Klebsiella pneumoniae)

CC1(C)C=Cc2cc3ccc(=O)oc3cc2O1
inactive: Activity (Pseudomonas aeruginosa) | Activity (Enterobacter cloacae) | Activity (Klebsiella pneumoniae) | Activity [1] | Activity (Proteus mirabilis) | Activity (Escherichia coli) | Activity (Staphylococcus aureus)

CC1(C)C=Cc2c(ccc3ccc(=O)oc23)O1
inactive: Activity (Pseudomonas aeruginosa) | Activity (Enterobacter cloacae) | Activity (Klebsiella pneumoniae) | Activity [1] | Activity (Proteus mirabilis) | Activity (Escherichia coli) | Activity (Staphylococcus aureus)

CC1(C)Oc2ccc3ccc(=O)oc3c2[C@H](OC(=O)c2ccccc2)[C@H]1Br
7 mm: inhibition zone (IZ) (Pseudomonas aeruginosa) | inhibition zone (IZ) (Enterobacter cloacae) | inhibition zone (IZ) (Klebsiella pneumoniae) | inhibition zone (IZ) [1] | inhibition zone (IZ) (Proteus mirabilis) | inhibition zone (IZ) (Escherichia coli) | inhibition zone (IZ) (Staphylococcus aureus)

CC(=O)O[C@H]1c2c(ccc3ccc(=O)oc23)OC(C)(C)[C@H]1OC(C)=O
inactive: Activity (Pseudomonas aeruginosa) | Activity (Enterobacter cloacae) | Activity (Klebsiella pneumoniae) | Activity [1] | Activity (Proteus mirabilis) | Activity (Escherichia coli) | Activity (Staphylococcus aureus)

COc1cc2c(c3oc(=O)ccc13)C(OC(C)=O)CC(C)(C)O2 (racemic)
7 mm: inhibition zone (IZ) (Proteus mirabilis)
<7 mm: inhibition zone (IZ) (Pseudomonas aeruginosa) | inhibition zone (IZ) (Enterobacter cloacae) | inhibition zone (IZ) (Klebsiella pneumoniae) | inhibition zone (IZ) (Escherichia coli)
11 mm: inhibition zone (IZ) [1] | inhibition zone (IZ) (Staphylococcus aureus)

COc1cc2c(c3oc(=O)ccc13)C(O)CC(C)(C)O2 (racemic)
inactive: Activity (Pseudomonas aeruginosa) | Activity (Enterobacter cloacae) | Activity (Klebsiella pneumoniae) | Activity [1] | Activity (Proteus mirabilis) | Activity (Escherichia coli) | Activity (Staphylococcus aureus)

COc1cc2oc(=O)ccc2c2c1C=CC(C)(C)O2 [ALLOXANTHOXYLETIN]
7 mm: inhibition zone (IZ) (Enterobacter cloacae) | inhibition zone (IZ) (Klebsiella pneumoniae) | inhibition zone (IZ) [1] | inhibition zone (IZ) (Proteus mirabilis) | inhibition zone (IZ) (Escherichia coli) | inhibition zone (IZ) (Staphylococcus aureus)
11 mm: inhibition zone (IZ) (Pseudomonas aeruginosa)

CC(=O)Oc1cc(OC(C)=O)c2ccc(=O)oc2c1
7 mm: inhibition zone (IZ) (Pseudomonas aeruginosa) | inhibition zone (IZ) (Enterobacter cloacae) | inhibition zone (IZ) (Klebsiella pneumoniae) | inhibition zone (IZ) (Proteus mirabilis) | inhibition zone (IZ) (Escherichia coli) | inhibition zone (IZ) (Staphylococcus aureus)
11 mm: inhibition zone (IZ) [1]

CC1(C)C=Cc2c(O)cc3oc(=O)ccc3c2O1
inactive: Activity (Pseudomonas aeruginosa) | Activity (Enterobacter cloacae) | Activity (Klebsiella pneumoniae) | Activity [1] | Activity (Proteus mirabilis) | Activity (Escherichia coli) | Activity (Staphylococcus aureus)

CC1(C)CC(O)c2c(ccc3ccc(=O)oc23)O1 (stereo not given)
inactive: Activity (Pseudomonas aeruginosa) | Activity (Enterobacter cloacae) | Activity (Klebsiella pneumoniae) | Activity [1] | Activity (Proteus mirabilis) | Activity (Escherichia coli) | Activity (Staphylococcus aureus)

CC1(C)C=Cc2c(c3c(c4ccc(=O)oc24)OC(C)(C)C=C3)O1 [DIPETALOLACTONE]
7 mm: inhibition zone (IZ) (Enterobacter cloacae) | inhibition zone (IZ) (Klebsiella pneumoniae) | inhibition zone (IZ) [1] | inhibition zone (IZ) (Proteus mirabilis) | inhibition zone (IZ) (Escherichia coli)
11 mm: inhibition zone (IZ) (Pseudomonas aeruginosa) | inhibition zone (IZ) (Staphylococcus aureus)

COc1cc2c(c3oc(=O)ccc13)[C@H](O)[C@H](O)C(C)(C)O2 (racemic)
inactive: Activity (Pseudomonas aeruginosa) | Activity (Enterobacter cloacae) | Activity (Klebsiella pneumoniae) | Activity [1] | Activity (Proteus mirabilis) | Activity (Escherichia coli) | Activity (Staphylococcus aureus)

CC(=O)Oc1cc2c(c3oc(=O)ccc13)C=CC(C)(C)O2
7 mm: inhibition zone (IZ) (Pseudomonas aeruginosa) | inhibition zone (IZ) (Enterobacter cloacae) | inhibition zone (IZ) (Klebsiella pneumoniae) | inhibition zone (IZ) [1] | inhibition zone (IZ) (Proteus mirabilis) | inhibition zone (IZ) (Escherichia coli) | inhibition zone (IZ) (Staphylococcus aureus)

CC1(C)S[C@@H]2[C@H](NC(=O)[C@H](N)c3ccc(O)cc3)C(=O)N2[C@H]1C(=O)O [AMOXICILLIN]
11 mm: inhibition zone (IZ) (Klebsiella pneumoniae)
>16 mm: inhibition zone (IZ) (Pseudomonas aeruginosa) | inhibition zone (IZ) (Enterobacter cloacae) | inhibition zone (IZ) [1] | inhibition zone (IZ) (Escherichia coli) | inhibition zone (IZ) (Staphylococcus aureus)

CC1(C)Oc2ccc3ccc(=O)oc3c2[C@H](O)[C@H]1Br
inactive: Activity (Pseudomonas aeruginosa) | Activity (Enterobacter cloacae) | Activity (Klebsiella pneumoniae) | Activity [1] | Activity (Proteus mirabilis) | Activity (Escherichia coli) | Activity (Staphylococcus aureus)

CC(=O)Oc1cc2oc(=O)ccc2c2c1C=CC(C)(C)O2
7 mm: inhibition zone (IZ) (Pseudomonas aeruginosa) | inhibition zone (IZ) (Enterobacter cloacae) | inhibition zone (IZ) (Klebsiella pneumoniae) | inhibition zone (IZ) [1] | inhibition zone (IZ) (Proteus mirabilis) | inhibition zone (IZ) (Escherichia coli) | inhibition zone (IZ) (Staphylococcus aureus)

COc1cc2c(c3oc(=O)ccc13)C=CC(C)(C)O2
7 mm: inhibition zone (IZ) (Enterobacter cloacae) | inhibition zone (IZ) (Klebsiella pneumoniae) | inhibition zone (IZ) [1] | inhibition zone (IZ) (Escherichia coli) | inhibition zone (IZ) (Staphylococcus aureus)
11 mm: inhibition zone (IZ) (Pseudomonas aeruginosa) | inhibition zone (IZ) (Proteus mirabilis)

COc1cc(OC)c2ccc(=O)oc2c1 [CITROPTEN]
7 mm: inhibition zone (IZ) (Enterobacter cloacae) | inhibition zone (IZ) (Klebsiella pneumoniae) | inhibition zone (IZ) (Proteus mirabilis) | inhibition zone (IZ) (Escherichia coli) | inhibition zone (IZ) (Staphylococcus aureus)
11 mm: inhibition zone (IZ) (Pseudomonas aeruginosa) | inhibition zone (IZ) [1]

O=c1ccc2c(O)cc(O)cc2o1
7 mm: inhibition zone (IZ) (Pseudomonas aeruginosa) | inhibition zone (IZ) (Enterobacter cloacae) | inhibition zone (IZ) (Klebsiella pneumoniae) | inhibition zone (IZ) [1] | inhibition zone (IZ) (Proteus mirabilis) | inhibition zone (IZ) (Escherichia coli) | inhibition zone (IZ) (Staphylococcus aureus)

COc1cc2c(c3oc(=O)ccc13)[C@H](OC(=O)c1ccccc1)[C@@H](Br)C(C)(C)O2 (racemic)
11 mm: inhibition zone (IZ) (Pseudomonas aeruginosa)
7 mm: inhibition zone (IZ) (Enterobacter cloacae) | inhibition zone (IZ) (Klebsiella pneumoniae) | inhibition zone (IZ) [1] | inhibition zone (IZ) (Proteus mirabilis) | inhibition zone (IZ) (Escherichia coli) | inhibition zone (IZ) (Staphylococcus aureus)

COc1cc2c(c3oc(=O)ccc13)[C@H](OC(C)=O)[C@@H](Br)C(C)(C)O2 (racemic)
<7 mm: inhibition zone (IZ) (Pseudomonas aeruginosa) | inhibition zone (IZ) (Enterobacter cloacae) | inhibition zone (IZ) (Klebsiella pneumoniae) | inhibition zone (IZ) (Escherichia coli)
11 mm: inhibition zone (IZ) [1]
7 mm: inhibition zone (IZ) (Proteus mirabilis) | inhibition zone (IZ) (Staphylococcus aureus)

COc1cc2c(c3oc(=O)ccc13)[C@H](O)[C@@H](Br)C(C)(C)O2 (racemic)
11 mm: inhibition zone (IZ) (Pseudomonas aeruginosa)
7 mm: inhibition zone (IZ) (Enterobacter cloacae) | inhibition zone (IZ) (Klebsiella pneumoniae) | inhibition zone (IZ) [1] | inhibition zone (IZ) (Proteus mirabilis) | inhibition zone (IZ) (Escherichia coli) | inhibition zone (IZ) (Staphylococcus aureus)

CC1(C)Oc2ccc3ccc(=O)oc3c2[C@H](O)[C@@H]1O
inactive: Activity (Pseudomonas aeruginosa) | Activity (Enterobacter cloacae) | Activity (Klebsiella pneumoniae) | Activity [1] | Activity (Proteus mirabilis) | Activity (Escherichia coli) | Activity (Staphylococcus aureus)

CC(=O)O[C@H]1c2c(ccc3ccc(=O)oc23)OC(C)(C)[C@@H]1Br
<7 mm: inhibition zone (IZ) (Pseudomonas aeruginosa) | inhibition zone (IZ) (Enterobacter cloacae) | inhibition zone (IZ) (Klebsiella pneumoniae) | inhibition zone (IZ) (Escherichia coli)
7 mm: inhibition zone (IZ) (Proteus mirabilis)
11 mm: inhibition zone (IZ) [1] | inhibition zone (IZ) (Staphylococcus aureus)

CCN[C@@H]1C[C@H](N)[C@@H](O[C@H]2OC(CN)=CC[C@H]2N)[C@H](O)[C@H]1O[C@H]1OC[C@](C)(O)[C@H](NC)[C@H]1O [NETILMICIN]
>16 mm: inhibition zone (IZ) (Pseudomonas aeruginosa) | inhibition zone (IZ) (Enterobacter cloacae) | inhibition zone (IZ) [1] | inhibition zone (IZ) (Escherichia coli) | inhibition zone (IZ) (Staphylococcus aureus)
11 mm: inhibition zone (IZ) (Klebsiella pneumoniae)

CC1(C)C=Cc2c(cc(O)c3ccc(=O)oc23)O1
inactive: Activity (Pseudomonas aeruginosa) | Activity (Enterobacter cloacae) | Activity (Klebsiella pneumoniae) | Activity [1] | Activity (Proteus mirabilis) | Activity (Escherichia coli) | Activity (Staphylococcus aureus)

CC(=O)OC1CC(C)(C)Oc2ccc3ccc(=O)oc3c21 (stereo not given)
inactive: Activity (Pseudomonas aeruginosa) | Activity (Enterobacter cloacae) | Activity (Klebsiella pneumoniae) | Activity [1] | Activity (Proteus mirabilis) | Activity (Escherichia coli) | Activity (Staphylococcus aureus)

COc1cc2c(c3oc(=O)ccc13)[C@H](OC(C)=O)[C@H](OC(C)=O)C(C)(C)O2 (racemic)
inactive: Activity (Pseudomonas aeruginosa) | Activity (Enterobacter cloacae) | Activity (Klebsiella pneumoniae) | Activity [1] | Activity (Proteus mirabilis) | Activity (Escherichia coli) | Activity (Staphylococcus aureus)
